{
  "source": "ChEMBL document CHEMBL4311983",
  "about": "“Development of chalcone-O-alkylamine derivatives as multifunctional agents against Alzheimer's disease” (Eur J Med Chem, 2019)",
  "key": {"[1]": {"experiment": "Inhibition of Cu2+-induced amyloid beta (1 to 42 residues) aggregation at 25 uM after 24 hrs by thioflavin T-based fluorescence assay relative to control", "method_in_brief": "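Aβ1-42 (25 μM final) with Cu2+ (25 μM final) in 20 mM HEPES pH 6.6, 150 NaCl, ± compound 25 μM final, 37 °C for 24 h; 5 μM ThT in 50 mM glycine-NaOH pH 8.50 added; ex 446/em 490 nm; triplicate.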"}, "[2]": {"experiment": "Disaggregation of Cu2+ induced preformed fibrils of amyloid beta (1 to 42) at 25 uM preincubated with Cu2+ for 24 hrs followed by compound addition and measured after 24 hrs by thioflavin-T based fluorescence assay relative to control", "method_in_brief": "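Aβ1-42 and Cu2+ (each 25 μM final) in 20 mM HEPES pH 6.6, 150 mM NaCl, preincubated 24 h at 37 °C; compound (25 μM final) added, another 24 h at 37 °C under film; 5 μM ThT in glycine-NaOH added; ex 446/em 490 nm; triplicate.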"}, "Acetylcholinesterase [3]": {"target": "T1, Acetylcholinesterase (Electrophorus electricus, UniProt O42275)", "T1 sequence (O42275 whole entry)": "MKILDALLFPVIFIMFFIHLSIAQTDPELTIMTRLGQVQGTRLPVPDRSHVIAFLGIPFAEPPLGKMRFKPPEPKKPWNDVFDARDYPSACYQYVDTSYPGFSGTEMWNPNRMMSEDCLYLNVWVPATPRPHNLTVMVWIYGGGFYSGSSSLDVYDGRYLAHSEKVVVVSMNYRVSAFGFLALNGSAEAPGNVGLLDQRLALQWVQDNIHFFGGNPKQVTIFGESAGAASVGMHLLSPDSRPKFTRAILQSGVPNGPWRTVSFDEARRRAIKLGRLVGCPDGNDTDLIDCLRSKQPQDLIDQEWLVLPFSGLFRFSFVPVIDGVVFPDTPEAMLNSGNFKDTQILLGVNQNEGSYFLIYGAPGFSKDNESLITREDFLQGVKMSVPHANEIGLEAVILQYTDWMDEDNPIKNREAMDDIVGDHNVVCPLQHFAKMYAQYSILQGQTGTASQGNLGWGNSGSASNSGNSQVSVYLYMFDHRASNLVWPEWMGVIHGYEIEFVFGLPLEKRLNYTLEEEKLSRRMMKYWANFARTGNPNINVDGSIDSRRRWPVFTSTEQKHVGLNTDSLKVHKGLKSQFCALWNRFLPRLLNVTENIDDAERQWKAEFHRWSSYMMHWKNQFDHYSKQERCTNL", "type": "single protein"}, "Cholinesterase [4]": {"target": "T2, Cholinesterase (Homo sapiens, UniProt P06276)", "T2 sequence (P06276 whole entry)": "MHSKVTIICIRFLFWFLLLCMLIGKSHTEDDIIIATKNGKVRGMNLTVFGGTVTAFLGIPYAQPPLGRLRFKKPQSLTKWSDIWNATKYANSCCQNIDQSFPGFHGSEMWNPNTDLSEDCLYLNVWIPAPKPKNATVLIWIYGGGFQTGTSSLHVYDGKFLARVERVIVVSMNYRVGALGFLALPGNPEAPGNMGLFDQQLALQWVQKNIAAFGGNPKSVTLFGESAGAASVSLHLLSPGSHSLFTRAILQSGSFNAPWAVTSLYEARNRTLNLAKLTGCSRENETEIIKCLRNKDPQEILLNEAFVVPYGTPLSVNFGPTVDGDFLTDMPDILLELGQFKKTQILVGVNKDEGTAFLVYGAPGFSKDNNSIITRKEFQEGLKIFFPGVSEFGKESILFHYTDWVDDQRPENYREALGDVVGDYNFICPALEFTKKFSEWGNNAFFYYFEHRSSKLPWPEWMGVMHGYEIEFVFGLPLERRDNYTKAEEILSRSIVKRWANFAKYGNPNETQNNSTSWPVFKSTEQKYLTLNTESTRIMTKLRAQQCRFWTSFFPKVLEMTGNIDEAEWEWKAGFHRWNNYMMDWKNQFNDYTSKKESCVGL", "experiment": "Inhibition of human BuChE using butyrylthiocholine iodide as substrate incubated for 15 mins by Ellman's method", "method_in_brief": "(§1)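 Modified Ellman assay in phosphate buffer pH 8.0, with enzyme at 0.05 U/mL final: eel AChE, equine serum BuChE or human serum BuChE. Test compound was added at several concentrations, and blanks lacked enzyme.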"}, "[5]": {"target": "T3, Amine oxidase [flavin-containing] A (Homo sapiens, UniProt P21397)", "T3 sequence (P21397 whole entry)": "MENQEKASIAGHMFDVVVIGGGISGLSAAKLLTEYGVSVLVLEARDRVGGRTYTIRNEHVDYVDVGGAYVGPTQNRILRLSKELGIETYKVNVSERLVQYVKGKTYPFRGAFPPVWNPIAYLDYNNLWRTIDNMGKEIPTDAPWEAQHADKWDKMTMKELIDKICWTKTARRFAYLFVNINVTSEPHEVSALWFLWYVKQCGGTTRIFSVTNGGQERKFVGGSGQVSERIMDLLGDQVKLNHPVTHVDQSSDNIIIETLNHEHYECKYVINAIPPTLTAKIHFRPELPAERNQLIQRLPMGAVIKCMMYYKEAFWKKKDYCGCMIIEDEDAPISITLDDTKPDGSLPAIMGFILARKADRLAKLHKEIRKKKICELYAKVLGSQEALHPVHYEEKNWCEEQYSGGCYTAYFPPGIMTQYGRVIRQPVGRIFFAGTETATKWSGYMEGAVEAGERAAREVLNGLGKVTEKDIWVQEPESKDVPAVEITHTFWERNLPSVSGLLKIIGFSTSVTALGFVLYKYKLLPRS", "experiment": "Inhibition of recombinant human MAO-A expressed in baculovirus infected BTI insect cells at 10 uM using kynuramine as substrate after 30 mins by fluorescence based assay relative to control", "conditions": "0.5 h"}, "Cholinesterase [6]": {"target": "Cholinesterase (Equus caballus, UniProt P81908)", "sequence (P81908 whole entry)": "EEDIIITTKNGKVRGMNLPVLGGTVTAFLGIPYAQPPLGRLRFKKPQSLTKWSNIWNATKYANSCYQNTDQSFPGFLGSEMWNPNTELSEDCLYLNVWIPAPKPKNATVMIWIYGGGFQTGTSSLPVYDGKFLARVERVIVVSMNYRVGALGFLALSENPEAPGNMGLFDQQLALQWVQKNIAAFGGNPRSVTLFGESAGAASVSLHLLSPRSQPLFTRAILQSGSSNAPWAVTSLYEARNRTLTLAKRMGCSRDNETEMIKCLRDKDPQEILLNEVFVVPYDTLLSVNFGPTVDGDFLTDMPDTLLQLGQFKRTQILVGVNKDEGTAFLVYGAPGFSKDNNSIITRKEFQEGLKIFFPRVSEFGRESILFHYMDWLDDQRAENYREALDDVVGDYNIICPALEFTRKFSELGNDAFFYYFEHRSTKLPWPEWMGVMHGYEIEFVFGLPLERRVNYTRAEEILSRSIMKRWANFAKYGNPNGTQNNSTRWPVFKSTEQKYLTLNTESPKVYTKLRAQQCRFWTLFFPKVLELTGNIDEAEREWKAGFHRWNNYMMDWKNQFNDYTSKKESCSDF", "experiment": "Inhibition of equine butyrylcholinesterase using butyrylthiocholine iodide as substrate incubated for 15 mins by Ellman's method", "method_in_brief": "as §1"}, "[7]": {"target": "T4, Amine oxidase [flavin-containing] B (Homo sapiens, UniProt P27338)", "T4 sequence (P27338 whole entry)": "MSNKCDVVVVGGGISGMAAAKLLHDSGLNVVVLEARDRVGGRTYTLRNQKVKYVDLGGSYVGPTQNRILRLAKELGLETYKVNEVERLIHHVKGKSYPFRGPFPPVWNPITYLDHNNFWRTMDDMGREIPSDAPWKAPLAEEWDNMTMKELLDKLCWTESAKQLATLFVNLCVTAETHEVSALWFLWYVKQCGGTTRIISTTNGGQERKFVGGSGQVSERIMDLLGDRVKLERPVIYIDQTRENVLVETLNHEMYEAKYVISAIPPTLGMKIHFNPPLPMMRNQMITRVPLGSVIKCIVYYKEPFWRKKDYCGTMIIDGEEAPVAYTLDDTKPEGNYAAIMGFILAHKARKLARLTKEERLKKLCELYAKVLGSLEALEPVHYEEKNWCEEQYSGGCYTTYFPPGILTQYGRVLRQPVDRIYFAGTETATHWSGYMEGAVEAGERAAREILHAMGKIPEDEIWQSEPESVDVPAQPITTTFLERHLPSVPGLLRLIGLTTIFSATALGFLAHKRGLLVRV", "experiment": "biochemical", "type": "cell-based"}, "[8]": {"experiment": "Selectivity index, ratio of IC50 for equine BuChE to IC50 for electric eel AChE", "method_in_brief": "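Ratio of Ellman-assay IC50 values, BuChE over AChE. Enzymes were equine serum BuChE and electric eel AChE, each at 0.05 U/mL final in pH 8.0 phosphate buffer. Each IC50 is the mean of three independent experiments run in triplicate.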"}, "Acetylcholinesterase [9]": {"target": "Acetylcholinesterase (Homo sapiens, UniProt P22303)", "sequence (P22303 whole entry)": "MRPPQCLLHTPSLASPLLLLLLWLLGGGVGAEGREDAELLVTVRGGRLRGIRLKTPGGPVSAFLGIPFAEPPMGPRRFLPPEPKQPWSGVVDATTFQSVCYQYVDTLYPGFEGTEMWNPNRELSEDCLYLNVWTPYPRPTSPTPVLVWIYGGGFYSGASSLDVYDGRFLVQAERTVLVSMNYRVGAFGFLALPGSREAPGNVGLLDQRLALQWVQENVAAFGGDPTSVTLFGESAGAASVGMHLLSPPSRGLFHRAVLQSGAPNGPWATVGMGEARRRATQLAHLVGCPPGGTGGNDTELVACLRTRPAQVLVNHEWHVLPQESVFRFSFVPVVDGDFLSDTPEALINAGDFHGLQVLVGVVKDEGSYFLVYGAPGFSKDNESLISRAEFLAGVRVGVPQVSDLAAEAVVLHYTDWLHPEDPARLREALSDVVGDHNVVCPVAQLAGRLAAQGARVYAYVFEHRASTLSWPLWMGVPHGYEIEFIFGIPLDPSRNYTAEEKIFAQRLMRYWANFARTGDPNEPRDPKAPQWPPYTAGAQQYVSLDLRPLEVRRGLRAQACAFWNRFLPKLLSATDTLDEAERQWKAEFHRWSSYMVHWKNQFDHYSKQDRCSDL", "experiment": "Inhibition of human AChE using acetylthiocholine iodide as substrate after 15 mins by Ellman's method"}, "Acetylcholinesterase [10]": {"target": "T1, Acetylcholinesterase", "experiment": "Inhibition of Electric eel AChE", "method_in_brief": "as §1"}, "[11]": {"target": "T4, Amine oxidase [flavin-containing] B", "experiment": "Inhibition of MAO-B (unknown origin)"}, "[12]": {"target": "Amyloid-beta precursor protein (Homo sapiens) (UniProt P05067)", "sequence (P05067 whole entry, the tested form may be a part)": "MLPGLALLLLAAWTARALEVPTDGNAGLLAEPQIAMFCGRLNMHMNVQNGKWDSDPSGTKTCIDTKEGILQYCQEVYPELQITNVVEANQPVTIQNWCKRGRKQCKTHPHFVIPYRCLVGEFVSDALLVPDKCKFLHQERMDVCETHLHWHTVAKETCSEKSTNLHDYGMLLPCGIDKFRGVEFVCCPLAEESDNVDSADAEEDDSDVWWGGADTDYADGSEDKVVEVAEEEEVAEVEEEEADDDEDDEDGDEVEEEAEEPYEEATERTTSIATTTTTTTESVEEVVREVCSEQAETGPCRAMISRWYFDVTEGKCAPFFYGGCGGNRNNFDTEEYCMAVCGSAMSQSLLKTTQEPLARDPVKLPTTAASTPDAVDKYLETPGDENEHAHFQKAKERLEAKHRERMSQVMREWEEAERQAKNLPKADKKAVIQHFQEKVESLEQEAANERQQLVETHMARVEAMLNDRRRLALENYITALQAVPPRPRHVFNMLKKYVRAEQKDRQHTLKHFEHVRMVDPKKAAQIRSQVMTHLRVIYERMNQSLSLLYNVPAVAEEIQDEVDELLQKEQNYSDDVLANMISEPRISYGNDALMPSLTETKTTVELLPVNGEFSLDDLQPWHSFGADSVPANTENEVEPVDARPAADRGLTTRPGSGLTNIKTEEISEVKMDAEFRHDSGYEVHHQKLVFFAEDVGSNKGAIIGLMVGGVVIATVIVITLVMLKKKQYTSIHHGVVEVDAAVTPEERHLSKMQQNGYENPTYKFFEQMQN", "experiment": "Inhibition of self-induced amyloid beta ( 1 to 42 residues) (unknown origin) aggregation relative to control", "conditions": "concentration not given here", "method_in_brief": "(§2)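 HFIP-treated Aβ1-42, dried, redissolved in DMSO; 25 μM final peptide incubated with 25 μM compound in 50 mM phosphate buffer pH 7.40, 37 °C, 24 h; 5 μM ThT in 50 mM glycine-NaOH pH 8.0 added; fluorescence ex 446/em 490 nm.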"}, "Cholinesterase [13]": {"target": "T2, Cholinesterase", "experiment": "Inhibition of BuChE (unknown origin)"}, "[14]": {"experiment": "Antioxidant activity assessed as trolox equivalent of AAPH-induced radical scavenging activity preincubated for 15 mins followed by AAPH addition measured every minute for 120 mins by ORAC fluorescein assay", "type": "functional", "method_in_brief": "(§3)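 ORAC-FL in 75 mM phosphate buffer pH 7.40; fluorescein 150 nM final plus test antioxidant; Trolox standard at 1-8 μM final; values as Trolox equivalents.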"}, "[15]": {"target": "Amyloid-beta precursor protein (Homo sapiens) (UniProt P05067)", "experiment": "Inhibition of HFIP-pretreated amyloid beta (1 to 42 residues) (unknown origin) self aggregation at 25 uM after 24 hrs by ThT-based fluorescence method relative to control", "method_in_brief": "as §2"}, "[16]": {"target": "T4, Amine oxidase [flavin-containing] B", "experiment": "Inhibition of MAO-B (unknown origin) relative to control"}, "[17]": {"experiment": "Antioxidant activity assessed as AAPH scavenging activity by ORAC fluorescein assay", "type": "functional", "method_in_brief": "as §3"}},
  "data": [
    {"smiles": "COc1cc(/C=C/C(=O)CC(=O)/C=C/c2ccc(O)c(OC)c2)ccc1O", "values": [
      {"measurement": "inhibition", "setting": "[1]", "result": 76.5, "unit": "%"},
      {"measurement": "Activity", "setting": "[2]", "result": 56.5, "unit": "%"}
    ]},
    {"smiles": "O=C(/C=C/c1ccccc1)c1ccc(OCCCCCCN2CCCC2)cc1O", "values": [
      {"measurement": "IC50", "setting": "Acetylcholinesterase [3]", "result": 4.2, "unit": "µM"},
      {"measurement": "IC50", "setting": "Cholinesterase [4]", "result": 15.8, "unit": "µM"},
      {"measurement": "inhibition at 10 µM", "setting": "[5]", "result": 9.5, "unit": "%"},
      {"measurement": "IC50", "setting": "Cholinesterase [6]", "result": 12.3, "unit": "µM"},
      {"measurement": "IC50", "setting": "[7]", "result": 12.7, "unit": "µM"},
      {"measurement": "Ratio IC50", "setting": "[8]", "result": 2.9},
      {"measurement": "IC50", "setting": "Acetylcholinesterase [9]", "result": 3.2, "unit": "µM"}
    ]},
    {"smiles": "CCN(CC)Cc1ccc(/C=C/C(=O)c2ccc(OC)c(OC)c2)cc1O", "values": [
      {"measurement": "IC50", "setting": "Acetylcholinesterase [10]", "result": 0.44, "unit": "µM"},
      {"measurement": "IC50", "setting": "[11]", "result": 1.21, "unit": "µM"},
      {"measurement": "inhibition", "setting": "[12]", "result": 55, "unit": "%"}
    ]},
    {"smiles": "CCN(C)C(=O)Oc1cccc(/C=C/C(=O)c2ccccc2O)c1", "values": [
      {"measurement": "IC50", "setting": "Cholinesterase [13]", "result": 3.1, "unit": "µM"}
    ]},
    {"smiles": "CCN(CC)CCCCCCOc1ccc(/C=C/C(=O)c2ccc(OCCCCCCN(CC)CC)cc2O)cc1", "values": [
      {"measurement": "IC50", "setting": "Acetylcholinesterase [3]", "result": 3.7, "unit": "µM"},
      {"measurement": "inhibition", "setting": "[1]", "result": 84.2, "unit": "%"},
      {"measurement": "Activity", "setting": "[14]", "result": 1.1, "unit": "Trolox eq"},
      {"measurement": "inhibition at 10 µM", "setting": "[5]", "result": 8.7, "unit": "%"},
      {"measurement": "inhibition", "setting": "[15]", "result": 63.7, "unit": "%"},
      {"measurement": "IC50", "setting": "Cholinesterase [6]", "result": 4.2, "unit": "µM"},
      {"measurement": "IC50", "setting": "[7]", "result": 1.6, "unit": "µM"},
      {"measurement": "Ratio IC50", "setting": "[8]", "result": 1.1}
    ]},
    {"smiles": "CCN(CC)c1ccc(/C=C/C(=O)c2cc(-c3ccc(C(C)C(=O)OC)cc3F)ccc2O)cc1", "note": "(stereo not drawn)", "values": [
      {"measurement": "inhibition (INH)", "setting": "[16]", "result": 75.5, "unit": "%"},
      {"measurement": "Activity", "setting": "[17]", "result": 3.3, "unit": "Trolox eq"}
    ]},
    {"smiles": "O=C(/C=C/c1ccc(OCCCCCCN2CCCC2)cc1)c1ccccc1O", "values": [
      {"measurement": "IC50", "setting": "Acetylcholinesterase [3]", "result": 8.9, "unit": "µM"},
      {"measurement": "inhibition at 10 µM", "setting": "[5]", "result": 15.6, "unit": "%"},
      {"measurement": "IC50", "setting": "Cholinesterase [6]", "result": 50.2, "unit": "µM"},
      {"measurement": "IC50", "setting": "[7]", "result": 18.5, "unit": "µM"},
      {"measurement": "Ratio IC50", "setting": "[8]", "result": 5.6}
    ]}
  ]
}
